{
  "source": "ChEMBL document CHEMBL3997766",
  "about": "“Synthesis and pre-clinical studies of new amino-acid ester thiazolide prodrugs” (Eur J Med Chem, 2017)",
  "key": {"Rattus norvegicus [1]": {"tested_on": "Rattus norvegicus", "assay": "Toxicity in Sprague-Dawley rat assessed as effect on respiratory rate by measuring minute volume dose at 1000 mg/kg administered as single dose via oral gavage", "type": "organism-based", "settings": "in vivo", "in_short": "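Conscious rats in three groups of six (3M/3F) got single oral gavage doses of 100, 300 or 1000 mg/kg, with an untreated control group. Respiratory rate (breaths per minute), tidal volume and minute volume were recorded.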"}, "Canis familiaris [2]": {"tested_on": "Canis familiaris", "assay": "Toxicity in Beagle dog assessed as organ weight up to 25 mg/kg, po administered as gelatin capsule once daily for 28 days", "type": "organism-based, Canis lupus familiaris", "settings": "in vivo, 672 h", "in_short": "(§1)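 Sub-acute study in Beagle dogs dosed orally by gelatin capsule at 5, 15 and 25 mg/kg once a day for 28 consecutive days.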"}, "Rattus norvegicus [3]": {"tested_on": "Rattus norvegicus", "assay": "Tmax in Sprague-Dawley rat assessed as Tizoxanide level in plasma at 28 mg/kg, po", "type": "ADME, organism-based", "settings": "in vivo", "in_short": "(§2)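 Rats in groups of three got a single oral dose (30 mg/kg) or a single intravenous injection (6 mg/kg). Serial blood samples were taken at 5, 10, 15 and 30 min and at 1, 2, 4, 8, 23 and 24 h post-dose for plasma drug and glucuronide levels. Bioavailability came from oral versus intravenous AUC after dose correction to 30 mg/kg.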"}, "Rattus norvegicus [4]": {"tested_on": "Rattus norvegicus", "assay": "Toxicity in Sprague-Dawley rat at 10 to 75 mg/kg administered as oral gavage qd for 28 consecutive days by ophthalmoscopic method", "type": "organism-based", "settings": "in vivo", "in_short": "(§3)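 Sub-acute study in Sprague-Dawley rats: 10, 30 or 75 mg/kg given orally once a day for 28 consecutive days as a yellow suspension. There were 4 groups of up to 30 rats each (15M/15F), including a control. Body weight, clinical observations and terminal findings were assessed.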"}, "Rattus norvegicus [5]": {"tested_on": "Rattus norvegicus", "assay": "Toxicity in Sprague-Dawley rat assessed as eosinophilic cytoplasmic bodies in epithelial cells of duodenum at 75 mg/kg administered as oral gavage qd for 28 consecutive days followed by 2 weeks recovery period by microscopic method", "type": "organism-based", "settings": "in vivo, 336 h", "in_short": "(§4)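 Sub-acute study in Sprague-Dawley rats dosed orally with a suspension at 10, 30 and 75 mg/kg once daily for 28 consecutive days. Four groups of up to 30 rats each (15M/15F).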"}, "Rattus norvegicus [6]": {"tested_on": "Rattus norvegicus", "assay": "Tmax in Sprague-Dawley rat assessed as Tizoxanide in plasma at 6.3 mg/kg, iv administered as single dose", "type": "ADME, organism-based", "settings": "in vivo", "in_short": "as §2"}, "Plasma [7]": {"tested_on": "Plasma", "assay": "Drug metabolism in Sprague-Dawley rat assessed as tizoxanide-glucuronide level in plasma administered via oral gavage qd for 28 consecutive days", "type": "ADME", "in_short": "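In a sub-acute study, Sprague-Dawley rats were dosed once daily for 28 consecutive days at 10, 30 or 75 mg/kg, given as a yellow suspension. There were four groups of up to 30 rats each (15M/15F) to assess systemic exposure.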"}, "Canis familiaris [8]": {"tested_on": "Canis familiaris", "assay": "Toxicity in Beagle dog assessed as effect on urinalysis parameters up to 25 mg/kg, po administered as gelatin capsule once daily for 28 days measured on day 29", "type": "organism-based, Canis lupus familiaris", "settings": "in vivo, 672 h", "in_short": "as §1"}, "Canis familiaris [9]": {"tested_on": "Canis familiaris", "assay": "Toxicity in Beagle dog assessed as decrease in cholesterol level at 25 mg/kg, po administered as gelatin capsule once daily for 28 days followed by two weeks of recovery period", "type": "organism-based, Canis lupus familiaris", "settings": "in vivo, 672 h", "in_short": "as §1"}, "Rattus norvegicus [10]": {"tested_on": "Rattus norvegicus", "assay": "Cmax in Sprague-Dawley rat assessed as Tizoxanide level in plasma at 6 mg/kg, iv administered as single dose", "type": "ADME, organism-based", "design": "dose 6 mg/kg, route intravenous", "settings": "in vivo", "in_short": "(§5)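 Rats in groups of three received one compound as a single oral dose (30 mg/kg) or a single intravenous injection (6 mg/kg), with four compounds studied separately. Serial blood samples were drawn at 5, 10, 15 and 30 min and at 1, 2, 4, 8, 23 and 24 h post-dose. Plasma parent drug and metabolites were quantified and PK parameters were derived.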"}, "Rattus norvegicus [11]": {"tested_on": "Rattus norvegicus", "assay": "Toxicity in Sprague-Dawley rat assessed as increase in spleen to body weight ratio at 75 mg/kg administered as oral gavage qd for 28 consecutive days measured on day 29", "type": "organism-based", "settings": "in vivo", "in_short": "as §4"}, "Rattus norvegicus [12]": {"tested_on": "Rattus norvegicus", "assay": "Toxicity in Sprague-Dawley rat assessed as decrease in serum alanine transferase level at 75 mg/kg administered as oral gavage qd for 28 consecutive days followed by 2 weeks recovery period measured on day 43", "type": "organism-based", "settings": "in vivo, 336 h", "in_short": "as §4"}, "Canis familiaris [13]": {"tested_on": "Canis familiaris", "assay": "Toxicity in Beagle dog assessed as change in food consumption up to 25 mg/kg, po administered as gelatin capsule once daily for 28 days", "type": "organism-based, Canis lupus familiaris", "settings": "in vivo, 672 h", "in_short": "as §1"}, "Rattus norvegicus [14]": {"tested_on": "Rattus norvegicus", "assay": "Neurotoxicity in Sprague-Dawley rat at 100 to 300 mg/kg, po administered via gavage as single dose after 4 to 24 hrs", "type": "toxicity, organism-based", "settings": "in vivo", "in_short": "(§6)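 CNS safety study in rats: single oral-gavage doses of 100, 300 or 1000 mg/kg to 3 groups of 10 (5M/5F), with an untreated control group. Clinical signs (activity, abdominal tone, breathing, tremors, pain response) were recorded at 4 and 24 h after dosing, and mortality was noted.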"}, "Rattus norvegicus [15]": {"tested_on": "Rattus norvegicus", "assay": "Cmax in Sprague-Dawley rat assessed as tizoxanide-glucuronide level in plasma at 30 mg/kg, po administered as single dose", "type": "ADME, organism-based", "design": "dose 30 mg/kg, route oral", "settings": "in vivo", "in_short": "as §5"}, "Rattus norvegicus [16]": {"tested_on": "Rattus norvegicus", "assay": "Toxicity in Sprague-Dawley rat assessed as effect on respiratory rate by measuring breaths per minute at 100 to 1000 mg/kg administered as single dose via oral gavage", "type": "organism-based", "settings": "in vivo", "in_short": "(§7)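 Respiratory safety study: conscious rats, 3 groups of 6 (3M/3F), given single oral-gavage doses of 100, 300 or 1000 mg/kg, with an untreated control group. Respiratory rate (breaths per minute), tidal volume and minute volume were recorded, and mortality was noted.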"}, "Rattus norvegicus [17]": {"tested_on": "Rattus norvegicus", "assay": "Toxicity in Sprague-Dawley rat assessed as decrease in prothrombine time at 10 to 75 mg/kg administered as oral gavage qd for 28 consecutive days followed by 2 weeks recovery period measured on day 43", "type": "organism-based", "settings": "in vivo, 336 h", "in_short": "as §4"}, "Rattus norvegicus [18]": {"tested_on": "Rattus norvegicus", "assay": "Toxicity in Sprague-Dawley rat assessed as mortality at 100 to 1000 mg/kg administered as single dose via oral gavage", "type": "organism-based", "settings": "in vivo", "in_short": "as §6"}, "Rattus norvegicus [19]": {"tested_on": "Rattus norvegicus", "assay": "AUC (0 to t) in male Sprague-Dawley rat assessed as Tizoxanide-glucuronide level in plasma at 6 mg/kg, iv administered as single dose", "type": "ADME, organism-based", "settings": "in vivo", "in_short": "(§8)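 Plasma tizoxanide and tizoxanide glucuronide were measured and PK parameters derived. AUCs were dose-corrected to 30 mg/kg for bioavailability.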"}, "Rattus norvegicus [20]": {"tested_on": "Rattus norvegicus", "assay": "Toxicity in Sprague-Dawley rat assessed as decrease in urine specific gravity at 30 to 75 mg/kg administered as oral gavage qd for 28 consecutive days followed by 2 weeks recovery period measured on day 43", "type": "organism-based", "settings": "in vivo, 336 h", "in_short": "as §4"}, "Plasma [21]": {"tested_on": "Plasma", "assay": "Drug metabolism in Sprague-Dawley rat assessed as tizoxanide-glucuronide formation in plasma at 30 mg/kg, po administered as single dose measured after 5 mins", "type": "ADME, organism-based", "settings": "in vivo", "in_short": "as §8"}, "Rattus norvegicus [22]": {"tested_on": "Rattus norvegicus", "assay": "Toxicity in Sprague-Dawley rat assessed as effect on food consumption at 10 to 75 mg/kg administered as oral gavage qd for 28 consecutive days measured once per week during compound dosing", "type": "organism-based", "settings": "in vivo", "in_short": "as §3"}, "Canis familiaris [23]": {"tested_on": "Canis familiaris", "assay": "Cardiotoxicity in Beagle dog up to 25 mg/kg, po administered as gelatin capsule once daily for 28 days measured 1 hr post last dose on one of last 3 days of dosing", "type": "toxicity, organism-based, Canis lupus familiaris", "settings": "in vivo", "in_short": "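Beagle dogs received the drug orally in a single gelatin capsule at 5, 15 or 25 mg/kg once daily for 28 consecutive days in a sub-acute toxicity study assessing systemic exposure.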"}, "Rattus norvegicus [24]": {"tested_on": "Rattus norvegicus", "assay": "Toxicity in Sprague-Dawley rat assessed as effect on respiratory rate by measuring minute volume dose at 100 to 300 mg/kg administered as single dose via oral gavage", "type": "organism-based", "settings": "in vivo", "in_short": "as §7"}},
  "data": [
    {"molecule": "CC(C)(C)[C@H](N)C(=O)Oc1ccccc1C(=O)Nc1ncc([N+](=O)[O-])s1.Cl", "values": [
      {"measurement": "Activity", "setting": "Rattus norvegicus [1]", "value": "Toxic"},
      {"measurement": "Activity", "setting": "Canis familiaris [2]", "value": "Non-Toxic"},
      {"measurement": "Tmax", "setting": "Rattus norvegicus [3]", "value": "5 to 15", "unit": "min"},
      {"measurement": "Activity", "setting": "Rattus norvegicus [4]", "value": "Non-Toxic"},
      {"measurement": "Activity", "setting": "Rattus norvegicus [5]", "value": "Non-Toxic"},
      {"measurement": "Tmax", "setting": "Rattus norvegicus [6]", "value": 5, "unit": "min"},
      {"measurement": "Drug metabolism", "setting": "Plasma [7]", "value": "Dose-dependent effect"},
      {"measurement": "Activity", "setting": "Canis familiaris [8]", "value": "Non-Toxic"},
      {"measurement": "Activity", "setting": "Canis familiaris [9]", "value": "Non-Toxic"},
      {"measurement": "Cmax", "setting": "Rattus norvegicus [10]", "value": 12800, "unit": "ng/mL"},
      {"measurement": "Activity", "setting": "Rattus norvegicus [11]", "value": "Toxic"},
      {"measurement": "Activity", "setting": "Rattus norvegicus [12]", "value": "Toxic"},
      {"measurement": "Activity", "setting": "Canis familiaris [13]", "value": "Non-Toxic"},
      {"measurement": "Activity", "setting": "Rattus norvegicus [14]", "value": "Non-Toxic"},
      {"measurement": "Cmax", "setting": "Rattus norvegicus [15]", "value": 18600, "unit": "ng/mL"},
      {"measurement": "Activity", "setting": "Rattus norvegicus [16]", "value": "Toxic"},
      {"measurement": "Activity", "setting": "Rattus norvegicus [17]", "value": "Toxic"},
      {"measurement": "Activity", "setting": "Rattus norvegicus [18]", "value": "Non-Toxic"},
      {"measurement": "AUCt", "setting": "Rattus norvegicus [19]", "value": 13600, "unit": "ng·h/mL"},
      {"measurement": "Activity", "setting": "Rattus norvegicus [20]", "value": "Toxic"},
      {"measurement": "Drug metabolism", "setting": "Plasma [21]", "value": "Metabolite_Detected"},
      {"measurement": "Activity", "setting": "Rattus norvegicus [22]", "value": "Non-Toxic"},
      {"measurement": "Activity", "setting": "Canis familiaris [23]", "value": "Non-Toxic"},
      {"measurement": "Activity", "setting": "Rattus norvegicus [24]", "value": "Non-Toxic"}
    ]}
  ]
}
